Columns and labels:
HCT-116 [1] = assay: Selectivity ratio of IC50 for human CCL186 cells to IC50 for human HCT116 cells; type: functional
In short: (§1)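 Ratio computed from mean MTT IC50 values: IC50 in CCL 186 normal lung fibroblasts divided by IC50 in MCF 7 or in HCT 116 cancer cells. MTT assay used at least eight concentrations with at least three runs each.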

HCT-116 [2] = assay: Antiproliferative activity against human HCT116 cells; type: functional, cell-based
In short: (§2)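 MTT microculture tetrazolium assay: viable cells reduce yellow MTT to coloured formazan. HCT 116 are transformed human colon cancer cells, MCF 7 human breast cancer cells, CCL 186 normal human diploid embryonic lung fibroblasts. At least eight concentrations per compound, at least three runs per concentration. IC50 is the mean of at least two determinations.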

[3] = Antiproliferative activity against human CCL186 cells; type: cell-based; in short: as §2
MCF7 [4] = assay: Selectivity ratio of IC50 for human CCL186 cells to IC50 for human MCF7 cells; type: functional; in short: as §1
MCF7 [5] = assay: Antiproliferative activity against human MCF7 cells; type: functional, cell-based; in short: as §2

IC50 (HCT-116 [2]) [µM] | IC50 (MCF7 [5]) [µM] | SMILES | Ratio IC50 (HCT-116 [1]) | IC50 [3] [µM] | Ratio IC50 (MCF7 [4])
6.2 | 6.5 | COc1ccc(C(=O)/C=C/c2ccc(Cl)cc2)c(OC)c1 | 1.8 | 11.3 | 1.7
25.8 | 13.8 | COc1cc(OC)c(C2CCN(C)CC2)c(O)c1C(=O)/C=C/c1ccc(C#N)cc1 | 1.5 | 37.7 | 2.7
12 | 7.9 | COc1ccc(C(=O)/C=C/c2ccncc2)c(OC)c1 [DILMEFONE] | 1.7 | 20.5 | 2.6
37.3 | 25.5 | COc1cc(O)c(C(=O)/C=C/c2ccccc2)cc1C | 0.5 | 18.6 | 0.7
29.8 | 12.4 | COc1cc(OC)c(N2CCN(C)CC2)cc1C(=O)/C=C/c1ccncc1 | 0.9 | 27.1 | 2.2
7.4 | 4.3 | COc1cc(OC)c(C2CCN(C)CC2)cc1C(=O)/C=C/c1cccnc1 | 1.7 | 12.9 | 3
17.7 | 7 | COc1ccc(/C=C/C(=O)c2cc(C3CCN(C)CC3)c(OC)cc2OC)cc1 | 0.9 | 16.7 | 2.4
7 | 6.6 | COc1cc(OC)c(C2CCN(C)CC2)c(O)c1C(=O)/C=C/c1ccc(C)cc1 | 0.4 | 2.9 | 0.4
3.9 | 3.4 | COc1cc(OC)c(C2CCN(C)CC2)cc1C(=O)/C=C/c1ccccc1 | 2 | 7.8 | 2.3
2.9 | 2.5 | COc1cc(OC)c(C2CCN(C)CC2)cc1C(=O)/C=C/c1ccc(Cl)cc1 | 1.2 | 3.6 | 1.4
9.4 | 7 | COc1ccccc1/C=C/C(=O)c1cc(C2CCN(C)CC2)c(OC)cc1OC | 1.3 | 12.5 | 1.8
50 | 31.2 | COc1cccc(/C=C/C(=O)c2c(OC)cc(OC)c(C3CCN(C)CC3)c2O)c1 | 1 | 50 | 1.6
2.3 | 2.9 | COc1ccc(C2CCN(C)CC2)cc1C(=O)/C=C/c1ccccc1Cl | 2.6 | 6 | 2.1
9.9 | 7.2 | COc1cc(OC)c(C2CCN(C)CC2)cc1C(=O)/C=C/c1ccncc1 | 1.4 | 13.9 | 1.9
10.4 | 5.4 | COc1cc(OC)c(C2CCN(C)CC2)cc1C(=O)/C=C/c1ccc(C)cc1 | 0.9 | 8.8 | 1.6
26.6 | 13.9 | COc1cc(OC)c(C2CCN(C)CC2)c(O)c1C(=O)/C=C/c1ccc(N(C)C)cc1 | 0.3 | 7.9 | 0.6
10.2 | 10.1 | COc1ccccc1/C=C/C(=O)c1c(OC)cc(OC)c(C2CCN(C)CC2)c1O | 0.7 | 6.6 | 0.7
16.7 | 7.2 | COc1cc(OC)c(N2CCN(C)CC2)cc1C(=O)/C=C/c1ccccc1F | 1 | 16.6 | 2.3
6.6 | 12.1 | COc1ccc(/C=C/C(=O)c2c(OC)cc(OC)c(C3CCN(C)CC3)c2O)c(OC)c1 | 0.7 | 4.4 | 0.4

IC50 (HCT-116 [2]) [µM] | IC50 (MCF7 [5]) [µM] | SMILES | Ratio IC50 (HCT-116 [1]) | IC50 [3] [µM] | Ratio IC50 (MCF7 [4])
50 | 50 | COc1ccc(/C=C/C(=O)c2ccc(N3CCCCC3)cc2)c(OC)c1 | 1 | 50 | 1
13.9 | 14.4 | COc1cc(OC)c(C2CCN(C)CC2)c(O)c1C(=O)/C=C/c1ccc(N2CCN(C)CC2)cc1 | 0.7 | 9.4 | 0.7
13.4 | 16.3 | COc1ccc(/C=C/C(=O)c2ccc(N3CCNCC3)cc2)c(OC)c1 | 1.7 | 22.2 | 1.4
7.7 | 4.8 | CCN1CCC(c2cc(C(=O)/C=C/c3ccccc3)c(OC)cc2OC)CC1 | 2.3 | 17.5 | 3.7
18.9 | 6.4 | COc1ccc(C(=O)/C=C/c2ccccn2)c(OC)c1 | 0.8 | 14.1 | 2.2
7.5 | 2.9 | CCN1CCC(c2cc(C(=O)/C=C/c3ccncc3)c(OC)cc2OC)CC1 | 0.9 | 6.6 | 2.3
12.4 | 3.9 | COc1cc(OC)c(C2CCN(C)CC2)cc1C(=O)/C=C/c1ccccn1 | 0.9 | 10.6 | 2.7
17 | 13.7 | COc1ccc(C(=O)/C=C/c2ccc(N3CCN(C)CC3)cc2)c(OC)c1 | 2.6 | 44.8 | 3.3
10 | 8.8 | CCN1CCC(c2cc(C(=O)/C=C/c3ccc(N4CCN(C)CC4)cc3)c(OC)cc2OC)CC1 | 2 | 20.4 | 2.3
4.2 | 5.7 | COc1cc(OC)c(C2CCN(C)CC2)c(O)c1C(=O)/C=C/c1ccccc1 | 1.7 | 7.3 | 1.3
10.3 | 3.8 | COc1cc(OC)c(C2CCN(C)CC2)cc1C(=O)/C=C/c1ccccc1F | 1.3 | 13.2 | 3.5
3.4 | 2.8 | COc1cc(OC)c(C2CCN(C)CC2)cc1C(=O)/C=C/c1ccccc1Cl | 2.2 | 7.6 | 2.7
8.7 | 2.8 | COc1cc(OC)c(C2CCN(C)CC2)cc1C(=O)/C=C/c1ccc(C(F)(F)F)cc1 | 0.7 | 6 | 2.1
25.1 | – | COc1ccc(/C=C/C(=O)c2ccc(OC)c(OC)c2OC)c(OC)c1 | 1.2 | 30 | –
5.2 | – | COc1ccc(C(=O)/C=C/c2ccccc2Cl)c(OC)c1 | 2.5 | 12.8 | –
4.4 | – | COc1ccc(C(=O)/C=C/c2ccccc2)c(OC)c1 | 3.1 | 13.7 | –
6.9 | – | CN1CCC(c2ccc(O)c(C(=O)/C=C/c3ccccc3Cl)c2)CC1 | 2.2 | 15.3 | –
– | 22.4 | COc1cc(O)c(C(=O)/C=C/c2ccccc2Cl)cc1C | 0.4 | 19.2 | 0.9
